{
  "source": "paper PMC8602434",
  "about": "(Drugs in R&D, 2021)",
  "assay_type_in_all_cases": "in vivo",
  "key": {"[1]": {"assay": "Healthy volunteers, single-dose arm, sc", "details": "human", "how_it_was_run": "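Double-blind single abdominal sc injection at 0.1, 0.5, 1, 3 or 5 mg versus placebo. Cohorts of six or eight subjects; the 0.1 mg cohort had 4 active and 2 placebo. Serial blood sampling to 48 h post-dose. Plasma assayed by validated bioanalytical method. Noncompartmental analysis: Cmax, tmax, t½, AUC (linear trapezoidal to last quantifiable concentration), AUC∞, CL/F. AEs recorded.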"}, "[2]": {"assay": "Mouse pharmacokinetics, single sc or iv dose, plasma LC-MS", "details": "for AUC∞: plasma LC-MS"}, "[3]": {"assay": "Rat 28-day toxicology study with toxicokinetic analysis, sc", "how_it_was_run": "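Male and female CD Sprague Dawley rats (233–264 g male, 172–201 g female). 28-day toxicology study (70 per sex) with daily sc dosing at 0, 1.0, 5.0 or 25.0 mg/kg/day. Blood drawn via sublingual vein, three animals per sex per dose at each time point. Noncompartmental analysis of mean concentration–time data gave AUClast, Cmax, tmax and t½.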"}, "[4]": {"assay": "Dog 28-day toxicology study with pharmacokinetic analysis, sc"}, "[5]": {"details": "single 1.0 mg sc, geometric mean, n=6"}, "[6]": {"details": "single 3.0 mg sc, mean (SD), n=6"}, "[7]": {"details": "single 5.0 mg sc, geometric mean, n=6"}, "[8]": {"details": "single 5.0 mg sc, mean (SD), n=6"}},
  "data": [
    {"compound": "CCCC[C@H](NC(C)=O)C(=O)N[C@H]1CCC(=O)NC[C@@H](C(=O)N[C@@H](Cc2c[nH]c3ccccc23)C(N)=O)NC(=O)[C@H](CCCNC(=N)N)NC(=O)[C@@H](Cc2ccccc2)NC(=O)[C@H](Cc2c[nH]cn2)NC1=O", "note": "[PL8177]", "values": [
      {"measurement": "Cmax/dose", "setting": "[1]; single 0.5 mg sc, median, n=4", "result": 14.3, "unit": "ng/mL/mg"},
      {"measurement": "t½", "setting": "[1]; single 0.5 mg sc, median, n=4", "result": 156, "unit": "min"},
      {"measurement": "AUC∞/dose", "setting": "[1]; single 1.0 mg sc, geometric mean, n=3", "result": 35.4, "unit": "ng·h/mL/mg"},
      {"measurement": "AUC0–t", "setting": "[1]; [5]", "result": 39.4, "unit": "ng·h/mL"},
      {"measurement": "AUC∞", "setting": "[1]; [5]", "result": 44.9, "unit": "ng·h/mL"},
      {"measurement": "CL/F", "setting": "[1]; [5]", "result": 22.3, "unit": "L/h"},
      {"measurement": "Cmax", "setting": "[1]; [5]", "result": 16.7, "unit": "ng/mL"},
      {"measurement": "Cmax/dose", "setting": "[1]; [5]", "result": 16.7, "unit": "ng/mL/mg"},
      {"measurement": "t½", "setting": "[1]; [5]", "result": 366, "unit": "min"},
      {"measurement": "AUC∞/dose", "setting": "[1]; single 1.0 mg sc, mean (SD), n=3", "result": "35.4 (1.8) ng·h/mL/mg"},
      {"measurement": "Cmax/dose", "setting": "[1]; single 1.0 mg sc, mean (SD), n=6", "result": "17.4 (5.0) ng/mL/mg"},
      {"measurement": "AUC∞/dose", "setting": "[1]; single 1.0 mg sc, median, n=3", "result": 34.5, "unit": "ng·h/mL/mg"},
      {"measurement": "AUC0–t", "setting": "[1]; single 1.0 mg sc, median, n=6", "result": 39.2, "unit": "ng·h/mL"},
      {"measurement": "AUC∞", "setting": "[1]; single 1.0 mg sc, median, n=6", "result": 45.5, "unit": "ng·h/mL"},
      {"measurement": "CL/F", "setting": "[1]; single 1.0 mg sc, median, n=6", "result": 22.7, "unit": "L/h"},
      {"measurement": "Cmax", "setting": "[1]; single 1.0 mg sc, median, n=6", "result": 18.3, "unit": "ng/mL"},
      {"measurement": "Cmax/dose", "setting": "[1]; single 1.0 mg sc, median, n=6", "result": 18.3, "unit": "ng/mL/mg"},
      {"measurement": "t½", "setting": "[1]; single 1.0 mg sc, median, n=6", "result": 360, "unit": "min"},
      {"measurement": "AUC∞/dose", "setting": "[1]; single 3.0 mg sc, geometric mean, n=4", "result": 50.9, "unit": "ng·h/mL/mg"},
      {"measurement": "Cmax/dose", "setting": "[1]; single 3.0 mg sc, geometric mean, n=6", "result": 17.8, "unit": "ng/mL/mg"},
      {"measurement": "AUC∞/dose", "setting": "[1]; single 3.0 mg sc, mean (SD), n=4", "result": "51.3 (7.7) ng·h/mL/mg"},
      {"measurement": "AUC0–t", "setting": "[1]; [6]", "result": "138 (18.9) ng·h/mL"},
      {"measurement": "AUC∞", "setting": "[1]; [6]", "result": "158 (19.4) ng·h/mL"},
      {"measurement": "Cmax", "setting": "[1]; [6]", "result": "54.4 (11.3) ng/mL"},
      {"measurement": "Cmax/dose", "setting": "[1]; [6]", "result": "18.1 (3.8) ng/mL/mg"},
      {"measurement": "AUC∞/dose", "setting": "[1]; single 3.0 mg sc, median, n=4", "result": 51.1, "unit": "ng·h/mL/mg"},
      {"measurement": "AUC0–t", "setting": "[1]; single 3.0 mg sc, median, n=6", "result": 138, "unit": "ng·h/mL"},
      {"measurement": "Cmax/dose", "setting": "[1]; single 3.0 mg sc, median, n=6", "result": 16.4, "unit": "ng/mL/mg"},
      {"measurement": "tmax", "setting": "[1]; single 3.0 mg sc, median, n=6", "result": 36, "unit": "min"},
      {"measurement": "AUC0–t", "setting": "[1]; [7]", "result": 224, "unit": "ng·h/mL"},
      {"measurement": "AUC∞", "setting": "[1]; [7]", "result": 237, "unit": "ng·h/mL"},
      {"measurement": "AUC∞/dose", "setting": "[1]; [7]", "result": 47.5, "unit": "ng·h/mL/mg"},
      {"measurement": "CL/F", "setting": "[1]; [7]", "result": 21.1, "unit": "L/h"},
      {"measurement": "Cmax", "setting": "[1]; [7]", "result": 83.4, "unit": "ng/mL"},
      {"measurement": "Cmax/dose", "setting": "[1]; [7]", "result": 16.7, "unit": "ng/mL/mg"},
      {"measurement": "t½", "setting": "[1]; [7]", "result": 966, "unit": "min"},
      {"measurement": "AUC∞/dose", "setting": "[1]; [8]", "result": "48.0 (7.4) ng·h/mL/mg"},
      {"measurement": "Cmax/dose", "setting": "[1]; [8]", "result": "17.6 (6.2) ng/mL/mg"},
      {"measurement": "AUC0–t", "setting": "[1]; single 5.0 mg sc, median, n=6", "result": 235, "unit": "ng·h/mL"},
      {"measurement": "AUC∞", "setting": "[1]; single 5.0 mg sc, median, n=6", "result": 246, "unit": "ng·h/mL"},
      {"measurement": "AUC∞/dose", "setting": "[1]; single 5.0 mg sc, median, n=6", "result": 49.2, "unit": "ng·h/mL/mg"},
      {"measurement": "CL/F", "setting": "[1]; single 5.0 mg sc, median, n=6", "result": 20.3, "unit": "L/h"},
      {"measurement": "Cmax", "setting": "[1]; single 5.0 mg sc, median, n=6", "result": 80.9, "unit": "ng/mL"},
      {"measurement": "Cmax/dose", "setting": "[1]; single 5.0 mg sc, median, n=6", "result": 16.2, "unit": "ng/mL/mg"},
      {"measurement": "Vd/F", "setting": "[1]; single 5.0 mg sc, median, n=6", "result": 496, "unit": "L"},
      {"measurement": "t½", "setting": "[1]; single 5.0 mg sc, median, n=6", "result": 1040, "unit": "min"},
      {"measurement": "Overall tolerability", "setting": "[1]; single and multiple ascending sc doses", "result": "well tolerated"},
      {"measurement": "Time after dosing at which PL8177 was first measurable in plasma", "setting": "[1]; single sc dose", "result": 15, "unit": "min"},
      {"measurement": "Persistence of measurable PL8177 in plasma", "setting": "[1]; single sc dose, at higher doses", "result": "up to 48 h"},
      {"measurement": "AEs leading to study discontinuation, serious AEs, or severe AEs", "setting": "[1]; single-dose arm", "result": "no reports"},
      {"measurement": "Dose linearity for AUC∞ and Cmax", "setting": "[1]; single-dose arm", "result": "inconclusive"},
      {"measurement": "Intact drug excreted in the urine", "setting": "[1]; single-dose arm", "result": "≤ 1", "unit": "%"},
      {"measurement": "Time after dosing at which Cmax was generally reached (tmax)", "setting": "[1]; single-dose arm", "result": "30 to 45", "unit": "min"},
      {"measurement": "F (bioavailability)", "setting": "[2]; 1 mg/kg sc versus iv", "result": 0.63},
      {"measurement": "t½", "setting": "[2]; single 1 mg/kg iv", "result": 12, "unit": "min"},
      {"measurement": "AUC∞", "setting": "[2]; single 1 mg/kg iv", "result": 753, "unit": "ng·h/mL"},
      {"measurement": "Cmax", "setting": "[2]; single 1 mg/kg sc", "result": 703, "unit": "ng/mL"},
      {"measurement": "tmax", "setting": "[2]; single 1 mg/kg sc", "result": 4.98, "unit": "min"},
      {"measurement": "t½", "setting": "[2]; single 1 mg/kg sc", "result": 15.6, "unit": "min"},
      {"measurement": "AUC∞", "setting": "[2]; single 1 mg/kg sc", "result": 476, "unit": "ng·h/mL"},
      {"measurement": "Cmax", "setting": "[2]; single 3 mg/kg sc", "result": 2440, "unit": "ng/mL"},
      {"measurement": "tmax", "setting": "[2]; single 3 mg/kg sc", "result": 15, "unit": "min"},
      {"measurement": "t½", "setting": "[2]; single 3 mg/kg sc", "result": 30, "unit": "min"},
      {"measurement": "AUC∞", "setting": "[2]; single 3 mg/kg sc", "result": 1727, "unit": "ng·h/mL"},
      {"measurement": "tmax", "setting": "[3]; rat F, 1.0 mg/kg sc daily, Day 14 (truncated curve, 3 data points)", "result": 30, "unit": "min"},
      {"measurement": "tmax", "setting": "[3]; rat F, 1.0 mg/kg sc daily, Day 28", "result": 30, "unit": "min"},
      {"measurement": "tmax", "setting": "[3]; rat F, 5.0 mg/kg sc daily, Day 14 (truncated curve, 3 data points)", "result": 60, "unit": "min"},
      {"measurement": "tmax", "setting": "[3]; rat F, 25.0 mg/kg sc daily, Day 14 (truncated curve, 3 data points)", "result": 30, "unit": "min"},
      {"measurement": "tmax", "setting": "[3]; rat F, 25.0 mg/kg sc daily, Day 28", "result": 30, "unit": "min"},
      {"measurement": "tmax", "setting": "[3]; rat M, 1.0 mg/kg sc daily, Day 1", "result": 30, "unit": "min"},
      {"measurement": "tmax", "setting": "[3]; rat M, 1.0 mg/kg sc daily, Day 14 (truncated curve, 3 data points)", "result": 30, "unit": "min"},
      {"measurement": "tmax", "setting": "[3]; rat M, 1.0 mg/kg sc daily, Day 28", "result": 30, "unit": "min"},
      {"measurement": "tmax", "setting": "[3]; rat M, 5.0 mg/kg sc daily, Day 14 (truncated curve, 3 data points)", "result": 60, "unit": "min"},
      {"measurement": "tmax", "setting": "[3]; rat M, 5.0 mg/kg sc daily, Day 28", "result": 30, "unit": "min"},
      {"measurement": "tmax", "setting": "[3]; rat M, 25.0 mg/kg sc daily, Day 28", "result": 15, "unit": "min"},
      {"measurement": "Accumulation ratio (Rac), AUClast day 28/AUClast day 1", "setting": "[4]; 1.5- and 9.0-mg doses as printed", "result": 0.8},
      {"measurement": "Accumulation ratio (Rac), AUClast day 28/AUClast day 1", "setting": "[4]; 40-mg dose", "result": 1.8},
      {"measurement": "Difference between mean Cmax and AUClast values, multiple-dose versus single-dose", "setting": "[4]; sc", "result": "< 2", "unit": "fold"}
    ]}
  ]
}
